Calls of active or inactive are those of the source. The rule behind the calls is not given here.
How the values were obtained:
[1] = target: Epidermal growth factor receptor (Homo sapiens) (UniProt P00533); experiment: Inhibition of EGFR (unknown origin) at 100 nM using poly (4:1 Glu, Tyr) as substrate measured after 1 hr by ELISA
Summary of the method: (§1)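 ELISA kinase assay. Poly(Glu,Tyr)4:1 substrate was precoated at 20 μg mL–1. Active kinase was incubated with compound in 50 mM HEPES pH 7.4, 20 mM MgCl2, 0.1 mM MnCl2, 0.2 mM Na3VO4, 1 mM DTT and 5 μM ATP at 37 °C for 1 h. Phosphotyrosine was detected with anti-phosphotyrosine PY99 and an HRP secondary antibody, developed with OPD, and absorbance was read at 492 nm.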

[2] = target: T1, Tyrosine-protein kinase ITK/TSK (Homo sapiens) (UniProt Q08881); experiment: Inhibition of ITK (unknown origin) at 100 nM using poly (4:1 Glu, Tyr) as substrate measured after 1 hr by ELISA relative to control; summary of the method: as §1
T1 sequence (whole entry): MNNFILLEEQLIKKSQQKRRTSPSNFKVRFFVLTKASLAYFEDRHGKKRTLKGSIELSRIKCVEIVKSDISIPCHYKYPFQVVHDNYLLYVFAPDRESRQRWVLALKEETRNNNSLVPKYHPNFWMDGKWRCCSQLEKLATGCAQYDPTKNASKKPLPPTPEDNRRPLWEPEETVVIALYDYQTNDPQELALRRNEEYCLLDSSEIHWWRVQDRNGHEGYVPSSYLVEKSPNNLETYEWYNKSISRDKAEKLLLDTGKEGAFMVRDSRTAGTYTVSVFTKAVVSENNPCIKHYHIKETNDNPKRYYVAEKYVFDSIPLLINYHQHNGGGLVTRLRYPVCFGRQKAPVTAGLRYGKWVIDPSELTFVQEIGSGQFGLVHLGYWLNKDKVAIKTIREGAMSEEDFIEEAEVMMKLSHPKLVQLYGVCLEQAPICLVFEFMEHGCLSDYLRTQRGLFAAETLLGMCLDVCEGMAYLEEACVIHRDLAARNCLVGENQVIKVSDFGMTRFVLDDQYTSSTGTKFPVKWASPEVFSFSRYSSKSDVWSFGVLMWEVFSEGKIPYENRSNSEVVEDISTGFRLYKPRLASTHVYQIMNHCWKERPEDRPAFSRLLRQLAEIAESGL

Homo sapiens = species on record: Homo sapiens; experiment: Selectivity ratio of IC50 for EGFR (unknown origin) to IC50 for recombinant human full-length N-terminal His6-tagged BTK expressed in baculovirus infected Sf21insect cells
[3] = target: Receptor tyrosine-protein kinase erbB-2 (Homo sapiens) (UniProt P04626); experiment: Inhibition of ErbB2 (unknown origin) at 100 nM using poly (4:1 Glu, Tyr) as substrate measured after 1 hr by ELISA relative to control; summary of the method: as §1
[4] = target: T2, Tyrosine-protein kinase BTK (Homo sapiens, UniProt Q06187); experiment: Inhibition of recombinant human full-length N-terminal His6-tagged BTK expressed in baculovirus infected Sf21insect cells using poly (4:1 Glu, Tyr) as substrate measured after 1 hr by ELISA
[5] = target: Receptor tyrosine-protein kinase erbB-4 (Homo sapiens) (UniProt Q15303); experiment: Inhibition of ErbB4 (unknown origin) at 100 nM using poly (4:1 Glu, Tyr) as substrate measured after 1 hr by ELISA; summary of the method: as §1
Ramos = experiment: Antiproliferative activity against human Ramos cells after 72 hrs by MTT assay; type: functional, cell-based
Summary of the method: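 Ramos Burkitt's lymphoma cells (RPMI-1640 with 10% FBS, 37 °C, 5% CO2) were seeded and grown 2 h, then exposed to a range of concentrations in PBS, each in triplicate, for 72 h. MTT was added for 4 h at 37 °C, followed by SDS lysis buffer, and absorbance was read at 570 nm. Inhibition rate = [1 – (A treated/A control)] × 100%. Values are means ± SD of at least two independent determinations.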

[6] = target: T2, Tyrosine-protein kinase BTK; experiment: Inhibition of anti-IgM-induced BTK phosphorylation at Y223 residue in human Ramos cells at 5 nM preincubated for 1.5 hrs followed by anti-IgM stimulation and measured after 15 mins by Western blot analysis
[7] = target: T2, Tyrosine-protein kinase BTK; experiment: Inhibition of anti-IgM-stimulated BTK activation in human Ramos cells assessed as reduction in PLCgamma2 phosphorylation at Y759 residue at 5 nM preincubated for 1.5 hrs followed by anti-IgM stimulation and measured after 15 mins by Western blot analysis; type: cell-based
Summary of the method: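 Ramos cells were serum-starved 2 h and treated with compound for 1.5 h. They were then stimulated with anti-IgM (2.5 μg mL–1) for 15 min. Cells were lysed by boiling 30 min in Tris-HCl pH 6.8/DTT/SDS buffer and analysed by western blot. Blots were probed for BTK, p-BTK (Tyr223), PLCγ2 and p-PLCγ2, with β-actin or α-tubulin as loading controls.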

[8] = target: Proto-oncogene tyrosine-protein kinase receptor Ret (Homo sapiens) (UniProt P07949); experiment: Inhibition of RET (unknown origin) at 100 nM using poly (4:1 Glu, Tyr) as substrate measured after 1 hr by ELISA relative to control; summary of the method: as §1

T2 sequence (Q06187 whole entry): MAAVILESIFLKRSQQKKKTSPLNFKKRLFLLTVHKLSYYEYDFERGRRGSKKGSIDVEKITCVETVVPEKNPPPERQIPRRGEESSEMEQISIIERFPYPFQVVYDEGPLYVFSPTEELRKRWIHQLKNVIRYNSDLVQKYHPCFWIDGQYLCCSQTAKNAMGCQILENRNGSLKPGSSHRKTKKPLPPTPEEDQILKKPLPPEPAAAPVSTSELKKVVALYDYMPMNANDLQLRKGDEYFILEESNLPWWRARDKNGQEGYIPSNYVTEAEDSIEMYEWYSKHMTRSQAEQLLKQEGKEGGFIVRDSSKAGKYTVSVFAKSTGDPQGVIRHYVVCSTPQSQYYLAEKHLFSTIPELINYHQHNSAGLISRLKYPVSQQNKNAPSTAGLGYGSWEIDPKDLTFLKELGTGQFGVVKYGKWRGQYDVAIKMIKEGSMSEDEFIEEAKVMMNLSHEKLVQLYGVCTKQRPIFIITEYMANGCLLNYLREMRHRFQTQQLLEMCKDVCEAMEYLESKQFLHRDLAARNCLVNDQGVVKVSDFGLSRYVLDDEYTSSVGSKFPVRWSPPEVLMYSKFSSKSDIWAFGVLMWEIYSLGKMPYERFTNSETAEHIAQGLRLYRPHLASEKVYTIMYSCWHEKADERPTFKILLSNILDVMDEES
Chain of Epidermal growth factor receptor (Homo sapiens) (P00533 whole entry): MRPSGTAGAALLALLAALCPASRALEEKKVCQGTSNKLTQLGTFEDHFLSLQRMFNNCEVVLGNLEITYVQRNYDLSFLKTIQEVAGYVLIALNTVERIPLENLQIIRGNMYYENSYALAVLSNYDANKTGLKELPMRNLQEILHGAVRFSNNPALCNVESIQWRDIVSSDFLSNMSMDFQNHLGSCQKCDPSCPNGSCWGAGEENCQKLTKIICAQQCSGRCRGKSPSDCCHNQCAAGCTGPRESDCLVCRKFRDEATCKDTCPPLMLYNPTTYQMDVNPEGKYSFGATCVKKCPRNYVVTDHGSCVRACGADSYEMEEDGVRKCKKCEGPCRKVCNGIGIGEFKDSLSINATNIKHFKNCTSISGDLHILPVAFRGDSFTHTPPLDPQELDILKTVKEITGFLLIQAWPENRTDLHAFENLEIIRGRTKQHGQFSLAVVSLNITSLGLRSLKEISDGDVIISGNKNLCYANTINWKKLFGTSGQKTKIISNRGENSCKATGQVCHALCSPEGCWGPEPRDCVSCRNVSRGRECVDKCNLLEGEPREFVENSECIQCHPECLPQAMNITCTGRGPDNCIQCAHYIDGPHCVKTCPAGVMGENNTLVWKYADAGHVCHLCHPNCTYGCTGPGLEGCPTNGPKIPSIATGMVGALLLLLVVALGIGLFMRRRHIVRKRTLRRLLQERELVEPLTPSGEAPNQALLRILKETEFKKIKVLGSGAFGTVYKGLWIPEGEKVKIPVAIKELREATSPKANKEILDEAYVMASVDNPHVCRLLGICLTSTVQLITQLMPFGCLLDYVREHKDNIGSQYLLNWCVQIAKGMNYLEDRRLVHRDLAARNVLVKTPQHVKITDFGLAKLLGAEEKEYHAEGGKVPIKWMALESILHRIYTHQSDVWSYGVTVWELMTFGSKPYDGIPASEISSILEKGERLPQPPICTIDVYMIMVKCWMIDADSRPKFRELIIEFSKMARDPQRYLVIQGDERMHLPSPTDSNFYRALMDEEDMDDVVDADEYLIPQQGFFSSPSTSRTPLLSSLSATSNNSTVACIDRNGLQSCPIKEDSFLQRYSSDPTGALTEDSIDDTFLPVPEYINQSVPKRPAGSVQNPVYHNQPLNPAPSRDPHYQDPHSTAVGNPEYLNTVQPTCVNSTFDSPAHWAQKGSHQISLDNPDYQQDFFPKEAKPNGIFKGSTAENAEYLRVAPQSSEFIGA
Chain of Receptor tyrosine-protein kinase erbB-4 (Homo sapiens) (Q15303 whole entry): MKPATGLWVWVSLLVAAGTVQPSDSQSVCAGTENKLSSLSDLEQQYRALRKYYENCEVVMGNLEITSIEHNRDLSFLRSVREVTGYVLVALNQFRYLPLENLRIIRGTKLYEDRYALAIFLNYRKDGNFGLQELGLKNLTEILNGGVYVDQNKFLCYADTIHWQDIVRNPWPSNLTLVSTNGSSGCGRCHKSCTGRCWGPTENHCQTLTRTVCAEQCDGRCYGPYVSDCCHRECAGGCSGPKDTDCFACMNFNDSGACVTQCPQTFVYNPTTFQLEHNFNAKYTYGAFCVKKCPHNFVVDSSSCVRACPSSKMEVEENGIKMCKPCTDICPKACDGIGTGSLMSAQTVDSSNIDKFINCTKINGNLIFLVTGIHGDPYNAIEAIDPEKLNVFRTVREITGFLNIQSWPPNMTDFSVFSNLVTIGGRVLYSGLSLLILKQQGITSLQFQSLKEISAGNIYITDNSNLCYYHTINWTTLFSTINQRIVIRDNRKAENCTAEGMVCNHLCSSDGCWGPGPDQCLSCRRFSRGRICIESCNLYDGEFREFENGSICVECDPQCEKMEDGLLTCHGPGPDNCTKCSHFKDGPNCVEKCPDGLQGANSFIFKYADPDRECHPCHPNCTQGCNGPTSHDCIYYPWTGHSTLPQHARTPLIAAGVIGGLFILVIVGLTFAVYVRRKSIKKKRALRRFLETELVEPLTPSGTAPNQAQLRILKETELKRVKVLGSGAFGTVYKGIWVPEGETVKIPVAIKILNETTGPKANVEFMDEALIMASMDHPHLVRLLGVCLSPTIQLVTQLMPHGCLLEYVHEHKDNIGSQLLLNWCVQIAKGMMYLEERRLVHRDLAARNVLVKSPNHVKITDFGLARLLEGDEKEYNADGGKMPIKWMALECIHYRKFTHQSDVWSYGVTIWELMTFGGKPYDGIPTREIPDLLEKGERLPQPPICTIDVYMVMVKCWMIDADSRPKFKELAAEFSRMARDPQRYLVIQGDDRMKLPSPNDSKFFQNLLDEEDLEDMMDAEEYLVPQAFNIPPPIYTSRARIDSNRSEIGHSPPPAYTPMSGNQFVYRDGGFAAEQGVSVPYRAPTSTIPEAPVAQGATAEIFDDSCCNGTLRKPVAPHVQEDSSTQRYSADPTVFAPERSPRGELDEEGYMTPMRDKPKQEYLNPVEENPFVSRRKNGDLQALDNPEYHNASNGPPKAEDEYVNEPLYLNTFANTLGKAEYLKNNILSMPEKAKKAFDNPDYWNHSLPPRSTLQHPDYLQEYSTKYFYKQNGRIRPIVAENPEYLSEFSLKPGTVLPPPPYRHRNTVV
Chain of Receptor tyrosine-protein kinase erbB-2 (Homo sapiens) (P04626 whole entry): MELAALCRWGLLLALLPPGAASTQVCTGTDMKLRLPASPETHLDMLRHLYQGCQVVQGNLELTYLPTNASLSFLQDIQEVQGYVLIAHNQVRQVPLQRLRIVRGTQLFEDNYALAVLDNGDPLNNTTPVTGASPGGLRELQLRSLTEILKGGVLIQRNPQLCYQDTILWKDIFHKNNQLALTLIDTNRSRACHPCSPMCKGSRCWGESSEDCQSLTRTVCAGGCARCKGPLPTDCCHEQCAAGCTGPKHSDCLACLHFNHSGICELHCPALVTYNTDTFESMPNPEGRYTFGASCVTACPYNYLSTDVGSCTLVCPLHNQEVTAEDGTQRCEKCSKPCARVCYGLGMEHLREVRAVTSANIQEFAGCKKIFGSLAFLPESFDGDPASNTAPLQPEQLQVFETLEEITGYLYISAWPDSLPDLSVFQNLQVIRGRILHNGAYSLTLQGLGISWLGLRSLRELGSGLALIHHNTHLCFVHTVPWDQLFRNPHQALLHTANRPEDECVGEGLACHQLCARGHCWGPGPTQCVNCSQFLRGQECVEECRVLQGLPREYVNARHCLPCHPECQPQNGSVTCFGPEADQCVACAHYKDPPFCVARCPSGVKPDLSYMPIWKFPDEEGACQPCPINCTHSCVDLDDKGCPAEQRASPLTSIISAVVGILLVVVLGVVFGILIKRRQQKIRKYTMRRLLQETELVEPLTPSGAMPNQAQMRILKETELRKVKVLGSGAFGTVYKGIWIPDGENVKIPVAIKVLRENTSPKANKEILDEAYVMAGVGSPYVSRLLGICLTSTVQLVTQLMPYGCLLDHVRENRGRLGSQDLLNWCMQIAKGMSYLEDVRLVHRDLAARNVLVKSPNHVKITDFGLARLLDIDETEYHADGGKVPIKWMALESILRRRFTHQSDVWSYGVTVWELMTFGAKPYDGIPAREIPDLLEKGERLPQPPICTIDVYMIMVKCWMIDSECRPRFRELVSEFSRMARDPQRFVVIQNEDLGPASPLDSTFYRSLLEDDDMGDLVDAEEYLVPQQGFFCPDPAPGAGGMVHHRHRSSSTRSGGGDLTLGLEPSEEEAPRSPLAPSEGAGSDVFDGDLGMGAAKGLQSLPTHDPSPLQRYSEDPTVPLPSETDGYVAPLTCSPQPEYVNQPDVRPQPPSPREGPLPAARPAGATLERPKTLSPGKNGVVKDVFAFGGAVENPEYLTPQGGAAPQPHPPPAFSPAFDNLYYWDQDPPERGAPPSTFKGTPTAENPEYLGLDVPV

C=CC(=O)Nc1cccc(-n2c(=O)c(=O)n(C(C)C)c3cnc(Nc4ccc(N5CCN(C)CC5)cc4OC)nc32)c1
inhibition [1]: Active | inhibition [2]: < 35% | Ratio IC50 (Homo sapiens): 23 | inhibition [3]: < 35% | IC50 [4]: 47.4 nM | inhibition [5]: Active

C=CC(=O)Nc1cccc(-n2c(=O)c(=O)n(C)c3cnc(Nc4ccc(N5CCN(C)CC5)cc4OC)nc32)c1
IC50 [4]: 237 nM

C=CC(=O)N1CCC[C@@H](n2nc(-c3ccc(Oc4ccccc4)cc3)c3c(N)ncnc32)C1 [IBRUTINIB]
IC50 (Ramos): 6180 nM

C=CC(=O)Nc1cccc(-n2c(=O)c(=O)n(C(C)C)c3cnc(Nc4ccc(N5CCN(C)CC5)c(C)c4)nc32)c1
inhibition [1]: Active | IC50 (Ramos): 9370 nM | inhibition [6]: Active | inhibition [2]: < 35% | inhibition [7]: Active | inhibition [3]: < 35% | IC50 [4]: 1.9 nM | inhibition [8]: > 70% | inhibition [5]: Active

C=CC(=O)Nc1cccc(-n2c(=O)c(=O)n(C(C)C)c3cnc(Nc4ccc(N5CCC(N6CCN(C)CC6)CC5)cc4OC)nc32)c1
IC50 [4]: 12.8 nM

C=CC(=O)Nc1cccc(-n2c(=O)c(=O)n(C(C)C)c3cnc(Nc4ccc(OCCN(C)C)cc4OC)nc32)c1
IC50 [4]: 31.9 nM

C=CC(=O)Nc1cccc(-n2c(=O)c(=O)n(CCC)c3cnc(Nc4ccc(N5CCN(C)CC5)cc4OC)nc32)c1
IC50 [4]: 21.8 nM

C=CC(=O)Nc1cccc(-n2c(=O)c(=O)n(CC)c3cnc(Nc4ccc(N5CCN(C)CC5)cc4OC)nc32)c1
IC50 [4]: 17.2 nM

C=CC(=O)Nc1cccc(-n2c(=O)c(=O)n(C(C)C)c3cnc(Nc4ccc(N(C)CCN(C)C)cc4OC)nc32)c1
IC50 [4]: 20.8 nM

C=CC(=O)Nc1cccc(-n2c(=O)c(=O)[nH]c3cnc(Nc4ccc(N5CCN(C)CC5)cc4OC)nc32)c1
IC50 (Ramos): > 100000 nM | inhibition [6]: inactive | inhibition [7]: inactive | IC50 [4]: 5.4 nM

C=CC(=O)Nc1cccc(-n2c(=O)c(=O)n(C(C)C)c3cnc(Nc4ccc(N5CCN(C)CC5)c(OC)c4)nc32)c1
inhibition [1]: Active | IC50 (Ramos): 10100 nM | inhibition [6]: Active | inhibition [2]: < 35% | inhibition [7]: Active | inhibition [3]: < 35% | IC50 [4]: 2.4 nM | inhibition [8]: > 70% | inhibition [5]: Active

From ChEMBL document CHEMBL4257496, “Discovery and biological evaluation of N5-substituted 6,7-dioxo-6,7-dihydropteridine derivatives as potent Bruton's tyrosine kinase inhibitors” (Medchemcomm, 2018)
